Experimental data taken from ChEMBL document CHEMBL3400122, “8-(3-chloro-4-methoxybenzyl)-8H-pyrido[2,3-d]pyrimidin-7-one derivatives as potent and selective phosphodiesterase 5 inhibitors” (Bioorg Med Chem Lett, 2015).

Assays:
[1] = target: cGMP-specific 3',5'-cyclic phosphodiesterase (Canis lupus familiaris, UniProt O77746); assay: Inhibition of canine lung PDE5 using [3H]cGMP incubated for 30 mins by scintillation analysis
How it was run: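 Radiolabeled nucleotide method using PDE5 isolated from canine lung. Started with [³H]cGMP plus unlabeled cGMP, 37 °C for 30 min, stopped by boiling 1.5 min. Crotalus atrox venom step at 37 °C for 30 min, column separation, eluate counted by scintillation.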

[2] = Selectivity for bovine retina PDE6 to canine lung PDE5
[3] = test system: Corpus cavernosum; assay: Relaxation effect on phenylephrine-induced contractile response in isolated rabbit corpus cavernosum; assay type: functional; conditions: Oryctolagus cuniculus
How it was run: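 Isolated rabbit corpus cavernosum strips in organ baths. High-KCl (120 mM) PSS contraction checked twice, then phenylephrine (5 × 10⁻⁶ M) gave a tonic contraction. Once stable, test compound (10⁻¹⁰–10⁻⁶ M) or vehicle added at 30 min intervals. EC30 derived from the logarithmic concentration–inhibition curve.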

Structure (SMILES)	IC50 [1] [nM]	Selectivity ratio [2]	Ratio IC50 [2]	EC30 [3] [nM]
CCCc1nn(C)c2c(=O)[nH]c(-c3cc(S(=O)(=O)N4CCN(C)CC4)ccc3OCC)nc12 [SILDENAFIL]	–	–	–	8.7
COc1ccc(CNc2nc(N3CCC[C@H]3CO)ncc2C(=O)c2cc(OC)c(OC)c(OC)c2)cc1Cl	0.21	–	5700	> 100
COc1ccc(CNc2nc(N3CCC[C@H]3CO)ncc2C(C)=O)cc1Cl	5.2	–	–	–
COc1ccc(CNc2nc(N3CCC[C@H]3CO)ncc2C(=O)CCN2CCOCC2)cc1Cl	2.9	–	–	–
COc1ccc(CNc2nc(N3CCC[C@H]3CO)ncc2C(=O)c2ccccn2)cc1Cl	12	–	–	–
COc1ccc(CNc2nc(N3CCC[C@H]3CO)ncc2C(=O)c2nccn2C)cc1Cl	12	–	–	–

Continued, in another order:

IC50 [1] [nM]	Selectivity ratio [2]	Ratio IC50 [2]	Structure (SMILES)	EC30 [3] [nM]
0.98	1600	–	COc1ccc(Cn2c(=O)cc(CCN3CCOCC3)c3cnc(N4CCC[C@H]4CO)nc32)cc1Cl	8.6
1.7	1900	–	COc1ccc(Cn2c(=O)cc(-c3ccccn3)c3cnc(N4CCC[C@H]4CO)nc32)cc1Cl	–
33	–	–	COc1ccc(CNc2nc(N3CCC[C@H]3CO)ncc2C=O)cc1Cl	–
3.3	850	–	COc1ccc(Cn2c(=O)ccc3cnc(N4CCC[C@H]4CO)nc32)cc1Cl	2.2
7.2	–	–	COc1ccc(Cn2c(=O)cc(-c3nccn3C)c3cnc(N4CCC[C@H]4CO)nc32)cc1Cl	–
0.86	2300	–	COc1ccc(Cn2c(=O)cc(C)c3cnc(N4CCC[C@H]4CO)nc32)cc1Cl	0.85
